In ChEMBL document CHEMBL3259629, “Discovery and optimization of piperidyl-1,2,3-triazole ureas as potent, selective, and in vivo-active inhibitors of α/β-hydrolase domain containing 6 (ABHD6)” (J Med Chem, 2013):
Activity calls are given as the source filed them. No cut-off for these calls is given here.

Legend:
[1] = target: T1, Monoacylglycerol lipase ABHD6 (Mus musculus, UniProt Q8R2Y0); test: Inhibition of recombinant mouse ABHD6 expressed in HEK293T using 2-arachidonoylglycerol preincubated for 30 mins followed by substrate addition measured after 30 mins by LC-MS analysis
T1 sequence (Q8R2Y0 whole entry): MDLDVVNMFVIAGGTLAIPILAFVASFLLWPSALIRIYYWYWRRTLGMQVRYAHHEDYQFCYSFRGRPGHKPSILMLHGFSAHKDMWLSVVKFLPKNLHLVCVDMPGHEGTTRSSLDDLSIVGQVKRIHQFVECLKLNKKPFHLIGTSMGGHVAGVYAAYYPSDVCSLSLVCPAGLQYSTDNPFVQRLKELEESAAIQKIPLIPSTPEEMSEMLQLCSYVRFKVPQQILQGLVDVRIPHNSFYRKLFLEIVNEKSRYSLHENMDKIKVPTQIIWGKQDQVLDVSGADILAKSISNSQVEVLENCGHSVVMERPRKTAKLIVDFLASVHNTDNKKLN

[2] = tested on: Mus musculus; test: In vivo inhibition of carboxylesterase-1 in C57Bl/6 mouse brain at 0.1 to 1 mg/kg, ip after 4 hrs by FP-rhodamine-labelled gel-based competitive ABPP assay; format: functional, organism-based
Method in brief: (§1)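 C57Bl/6 mice dosed i.p. at 0.1, 0.5 or 1 mg kg⁻¹ in 18:1:1 saline/ethanol/PEG40 (ethoxylated castor oil), 10 μL g⁻¹. Killed after 4 hr under isoflurane by cervical dislocation. Brain and liver membrane fractions (100,000 × g) labelled with FP-rhodamine or HT-01 (1 μM, 30 min, 37 °C), then SDS-PAGE and in-gel fluorescence scanning. Liver ABHD6 read from HT-01 gels.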

[3] = target: T2, Fatty-acid amide hydrolase 1 (Mus musculus) (UniProt O08914); test: Inhibition of mouse brain FAAH at 10 uM after 30 mins by FP-rhodamine ABPP-based SDS-PAGE analysis relative to control
T2 sequence (whole entry): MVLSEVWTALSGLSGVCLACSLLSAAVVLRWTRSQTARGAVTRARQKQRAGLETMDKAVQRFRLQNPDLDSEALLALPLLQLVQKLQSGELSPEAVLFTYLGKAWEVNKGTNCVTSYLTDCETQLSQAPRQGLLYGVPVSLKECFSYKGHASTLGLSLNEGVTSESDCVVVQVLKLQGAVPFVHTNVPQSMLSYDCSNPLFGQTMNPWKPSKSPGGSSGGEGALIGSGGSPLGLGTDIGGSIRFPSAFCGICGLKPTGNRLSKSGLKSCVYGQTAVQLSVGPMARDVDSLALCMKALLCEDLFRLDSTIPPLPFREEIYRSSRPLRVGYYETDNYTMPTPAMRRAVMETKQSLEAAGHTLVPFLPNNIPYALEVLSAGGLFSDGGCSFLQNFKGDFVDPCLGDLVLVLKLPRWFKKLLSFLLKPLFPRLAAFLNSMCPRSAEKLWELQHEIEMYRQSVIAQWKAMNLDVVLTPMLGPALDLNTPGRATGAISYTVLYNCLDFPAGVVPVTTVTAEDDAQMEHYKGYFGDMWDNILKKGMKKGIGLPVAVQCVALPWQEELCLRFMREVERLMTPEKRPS

[4] = target: T1, Monoacylglycerol lipase ABHD6
[5] = tested on: Mus musculus; test: In vivo inhibition of carboxylesterase-1 in C57Bl/6 mouse liver at 0.1 to 1 mg/kg, ip after 4 hrs by FP-rhodamine-labelled gel-based competitive ABPP assay; format: functional, organism-based; method in brief: as §1
[6] = tested on: Mus musculus; test: In vivo inhibition of ABHD6 in C57Bl/6 mouse brain at 1 mg/kg, ip after 4 hrs by HT-10-labelled gel-based competitive ABPP assay; format: functional, organism-based; parameters: dose 1 mg/kg; method in brief: as §1
[7] = tested on: Mus musculus; test: In vivo inhibition of ABHD6 in C57Bl/6 mouse liver at 1 mg/kg, ip after 4 hrs by HT-10-labelled gel-based competitive ABPP assay; format: functional, organism-based; parameters: dose 1 mg/kg; method in brief: as §1
[8] = tested on: Mus musculus; test: In vivo inhibition of ABHD6 in C57Bl/6 mouse liver at 0.1 mg/kg, ip after 4 hrs by HT-10-labelled gel-based competitive ABPP assay; format: functional; conditions: C57Bl/6, Liver, route intraperitoneal
Method in brief: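 C57Bl/6 mice dosed i.p. (18:1:1 v/v/v saline/ethanol/PEG40, 10 μL g⁻¹) across 0.1–1 mg kg⁻¹; after 4 hr, anesthetized with isoflurane, euthanized, liver membrane fraction isolated (Dounce homogenization in PBS pH 7.5, 1,400 × g then 100,000 × g spin). Proteome labeled with HT-01 (1 μM, 30 min, 37 °C), SDS-PAGE, in-gel fluorescence; ABHD6 activity versus vehicle.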

[9] = tested on: Mus musculus; test: In vivo inhibition of FAAH in C57Bl/6 mouse brain at =>10 mg/kg, po after 4 hrs by FP-rhodamine/HT-10-labelled gel-based competitive assay
[10] = target: Acyl-protein thioesterase 2 (Mus musculus) (UniProt Q9WTL7); test: Inhibition of FP-rhodamine-labelled recombinant mouse LYPLA2 at 10 uM preincubated for 30 mins followed by FP-rhodamine labelling measured after 30 mins by gel-based competitive ABPP assay
[11] = target: Acyl-protein thioesterase 1 (Mus musculus) (UniProt P97823); test: Inhibition of FP-rhodamine-labelled recombinant mouse LYPLA1 at 10 uM preincubated for 30 mins followed by FP-rhodamine labelling measured after 30 mins by gel-based competitive ABPP assay
[12] = tested on: Mus musculus; test: In vivo inhibition of ABHD6 in C57Bl/6 mouse brain at 20 mg/kg, ip after 4 hrs by FP-rhodamine/HT-10-labelled gel-based competitive assay; conditions: C57Bl/6, Brain
[13] = target: T1, Monoacylglycerol lipase ABHD6; test: Inhibition of ABHD6 in FP-rhodamine-labelled mouse brain membrane preincubated for 30 mins followed by FP-rhodamine labelling measured after 30 mins by gel-based competitive ABPP assay
[14] = tested on: Mus musculus; test: In vivo inhibition of ABHD6 in C57Bl/6 mouse liver at 10 to 40 mg/kg, po after 4 hrs by FP-rhodamine/HT-10-labelled gel-based competitive assay; format: functional, organism-based
[15] = tested on: Mus musculus; test: In vivo inhibition of carboxylesterase-1 in C57Bl/6 mouse liver at 40 mg/kg, po after 4 hrs by FP-rhodamine-labelled gel-based competitive ABPP assay; format: functional, organism-based; parameters: dose 40 mg/kg
[16] = tested on: Mus musculus; test: In vivo inhibition of FAAH in C57Bl/6 mouse liver and bain at 0.1 to 1 mg/kg, ip after 4 hrs by FP-rhodamine-labelled gel-based competitive ABPP assay; format: functional, organism-based; method in brief: as §1
[17] = tested on: Mus musculus; test: In vivo inhibition of PLA2G7 in C57Bl/6 mouse liver and bain at 0.1 to 1 mg/kg, ip after 4 hrs by FP-rhodamine-labelled gel-based competitive ABPP assay; format: functional, organism-based; method in brief: as §1
[18] = tested on: Mus musculus; test: In vivo inhibition of ABHD6 in C57Bl/6 mouse brain at 0.1 to 1 mg/kg, ip after 4 hrs by HT-10-labelled gel-based competitive ABPP assay; format: functional, organism-based; method in brief: as §1

Sequence of Acyl-protein thioesterase 1 (Mus musculus) (P97823 whole entry): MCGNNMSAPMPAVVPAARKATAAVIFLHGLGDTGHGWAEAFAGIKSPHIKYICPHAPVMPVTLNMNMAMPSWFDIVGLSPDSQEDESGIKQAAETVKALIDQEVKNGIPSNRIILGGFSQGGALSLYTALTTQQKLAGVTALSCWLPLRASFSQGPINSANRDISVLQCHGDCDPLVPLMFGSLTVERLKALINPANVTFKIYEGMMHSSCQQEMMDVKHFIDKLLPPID
Sequence of Acyl-protein thioesterase 2 (Mus musculus) (Q9WTL7 whole entry): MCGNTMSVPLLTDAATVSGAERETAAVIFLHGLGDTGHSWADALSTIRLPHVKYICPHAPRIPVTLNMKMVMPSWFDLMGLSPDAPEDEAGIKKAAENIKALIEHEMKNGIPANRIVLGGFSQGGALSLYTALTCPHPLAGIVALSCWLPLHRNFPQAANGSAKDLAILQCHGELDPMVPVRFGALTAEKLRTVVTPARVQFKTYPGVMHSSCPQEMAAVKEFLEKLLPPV

Structure (SMILES) | IC50 ([1]; hek-293t) | inhibition [2] | inhibition [3] | IC50 [4] | inhibition [5] | inhibition [6] | inhibition [7] | inhibition in vivo at 0.1 mg/kg [8] | inhibition [9] | inhibition [10] | inhibition [11] | IC50 [1] | inhibition in vivo at 20 mg/kg [12] | IC50 [13] | inhibition [14] | inhibition [15] | inhibition [16] | inhibition [17] | inhibition [18]
O=C(N1CCCCC1c1ccccc1)n1cc(-c2ccc(-c3cccc(CO)c3)cc2)nn1 (racemic) | 15.1 nM | Active | Active | 0.24 nM | Active | Active | Active | 80% | Active | Active | Active | – | – | – | – | – | – | – | –
O=C(c1cccc(-c2ccc(-c3cn(C(=O)N4CCCCC4c4ccccc4)nn3)cc2)c1)N1CCCCC1 (racemic) | – | – | – | – | – | – | – | – | – | Active | Active | 13.6 nM | > 70% | 1.3 nM | Active | Active | – | – | –
O=C(O)c1cccc(-c2ccc(-c3cn(C(=O)N4CCCCC4Cc4ccccc4)nn3)cc2)c1 (racemic) | – | inactive | Active | – | inactive | – | Active | 80% | Active | – | – | – | – | – | – | – | inactive | inactive | inactive
